Experimental findings from ChEMBL document CHEMBL1133679, “Synthesis and cytotoxicity of 4-amino-5-oxopyrido[2,3-d]pyrimidine nucleosides” (J Med Chem, 2000) are described below.

The term EC50 denotes the concentration needed to bring the measured effect to its halfway point. The low end stands for greater potency, the high end for weaker potency.

Common to all, as to type: functional, cell-based
Experiment [1] is described as follows: Cytotoxicity that caused a 50% reduction in absorbance at 490 nm in human prostate cancer HTB-81 cells using MTS assay. Put shortly:
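DU-145 (HTB-81) prostate cancer cells were grown in MEM with 10% fetal bovine serum and 2 mM L-glutamine. They were plated at 4×10^3 per well and treated at 0.78–100 μM from 100 mM DMSO stocks diluted in medium, with a 1% DMSO control. MTS read at 490 nm after 72 h. EC50 is the 50% absorbance drop versus untreated cells.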

The nature of experiment [2]: Cytotoxicity that caused a 50% reduction in absorbance at 490 nm in normal human fibroblast (NHF) cells using MTS assay. Put shortly:
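Normal human dermal fibroblasts were cultivated in FGM medium and seeded at 4×10^3 cells per well. Exposure was 0.78–100 μM, diluted in medium from 100 mM DMSO stocks, with a 1% DMSO control. Formazan absorbance at 490 nm was measured by MTS after 72 h. EC50 is the concentration halving absorbance relative to untreated cells.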
For orientation: Tetrazolium dyes change colour on reduction, which living cells bring about.

Another experiment relates to B16. Briefly: Cytotoxicity that caused a 50% reduction in absorbance at 490 nm in B16 mouse melanoma cells using MTS assay. The procedure, abridged: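 Compounds taken from 100 mM DMSO stocks and diluted in culture medium. Cells seeded at 4×10^3 per well and exposed to 0.78–100 μM. A 1% DMSO control was run in parallel. MTS reagent added after 72 h and formazan read at 490 nm. EC50 is the concentration giving 50% absorbance reduction versus untreated cells.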

Where only a bound is given, the exact number is not on record here.

With `C#C[C@@]1(O)[C@@H](CO)OC(n2ccc(=O)c3c(N)ncnc32)[C@@H]1O` (stereo partly specified), the EC50 in experiment [1] (Homo sapiens, HTB-81) is 0.68 µM; in experiment [2] (Homo sapiens), 6.45 µM; in the experiment with B16 (Mus musculus, B16) it was 2.48 µM.
For `Nc1ncnc2nccc(O)c12`, the EC50 in experiment [1] (Homo sapiens, HTB-81) is more than 100 µM; in experiment [2] (Homo sapiens), more than 100 µM; in the experiment with B16 (Mus musculus, B16), more than 100 µM.
Take `COc1cccc2c1C(=O)c1c(O)c3c(c(O)c1C2=O)C[C@@](O)(C(C)=O)C[C@@H]3O[C@H]1C[C@H](N)[C@H](O)[C@H](C)O1` [DAUNORUBICIN]: the EC50 in experiment [1] (Homo sapiens, HTB-81) amounted to 0.058 µM; in experiment [2] (Homo sapiens) it was 0.22 µM; with B16 (Mus musculus, B16), 0.16 µM.
Regarding `Nc1ncnc2c1c(=O)ccn2[C@@H]1O[C@H](CO)C[C@H]1O`, the EC50 in experiment [1] (Homo sapiens, HTB-81) was 2.6 µM; in experiment [2] (Homo sapiens), 9.5 µM; in the experiment with B16 (Mus musculus, B16), 19 µM.
Turning to `C=CC[C@@H](O)[C@H]1OC(n2ccc(=O)c3c(N)ncnc32)[C@H](O)[C@@H]1O` (stereo partly specified), the EC50 in experiment [1] (Homo sapiens, HTB-81) was 35.3 µM; in experiment [2] (Homo sapiens) it was 72 µM; in the experiment with B16 (Mus musculus, B16), 66.3 µM.
As to `Nc1ncnc2c1c(=O)ccn2[C@H]1C[C@H](O)[C@@H](CO)O1`, the EC50 is 3.9 µM in experiment [1] (Homo sapiens, HTB-81); 5 µM in experiment [2] (Homo sapiens); 11.3 µM in the experiment with B16 (Mus musculus, B16).
For `C=C1[C@@H](O)[C@H](n2ccc(=O)c3c(N)ncnc32)O[C@@H]1CO`, in that order: 31.1 µM, 41.1 µM and 60.5 µM.
Regarding `C[C@@H](O)[C@H]1O[C@@H](n2ccc(=O)c3c(N)ncnc32)[C@H](O)[C@@H]1O.C[C@H](O)[C@H]1O[C@@H](n2ccc(=O)c3c(N)ncnc32)[C@H](O)[C@@H]1O`, the EC50 in experiment [1] (Homo sapiens, HTB-81) worked out at 10 µM; in experiment [2] (Homo sapiens), 16.5 µM; in the experiment with B16 (Mus musculus, B16) it was 18.3 µM.
Regarding `Nc1ncnc2c1c(=O)ccn2[C@H]1C[C@@H](O)[C@@H](CO)O1`, the EC50 turned out to be 26.6 µM in experiment [1] (Homo sapiens, HTB-81); 38.9 µM in experiment [2] (Homo sapiens); 68.9 µM in the experiment on B16 (Mus musculus, B16).
Turning to `CC[C@]1(CO)OC(n2ccc(=O)c3c(N)ncnc32)[C@H](O)[C@@H]1O` (stereo partly specified), the EC50 in experiment [1] (Homo sapiens, HTB-81) stood at 36.7 µM; in experiment [2] (Homo sapiens), 65.1 µM; in the experiment on B16 (Mus musculus, B16), 96 µM.
`Nc1ncnc2c1c(=O)ccn2[C@@H]1O[C@H](CO)[C@@H](O)[C@H]1O` (stereo in doubt; 1b-L): the EC50 (in experiment [1] (htb-81); in experiment [2]; in the experiment on B16 (b16)) was more than 100 µM in each case.
`Nc1ncnc2c1c(=O)ccn2C1CCC(CO)O1` (stereo unspecified): the EC50 is 43.3 µM in experiment [1] (Homo sapiens, HTB-81); 60.5 µM in experiment [2] (Homo sapiens); 47.1 µM in the experiment on B16 (Mus musculus, B16).
On to `Nc1ncnc2c1c(=O)ccn2C1O[C@H](CO)[C@H](O)[C@H]1O` (stereo partly specified), for which the EC50 turned out to be 0.73 µM in experiment [1] (Homo sapiens, HTB-81); 20.7 µM in experiment [2] (Homo sapiens); 5.9 µM in the experiment on B16 (Mus musculus, B16).
As for `CCC[C@@H](O)[C@H]1OC(n2ccc(=O)c3c(N)ncnc32)[C@H](O)[C@@H]1O` (stereo partly specified), the EC50 in experiment [1] (Homo sapiens, HTB-81) amounted to 20.4 µM; in experiment [2] (Homo sapiens), 41.1 µM; in the experiment on B16 (Mus musculus, B16), 51.6 µM.
On the same counts, the results for `C=C[C@]1(CO)OC(n2ccc(=O)c3c(N)ncnc32)[C@H](O)[C@@H]1O` (stereo partly specified) are 34.2 µM, 76.8 µM and 99.7 µM.
For `C#C[C@@H](O)[C@H]1O[C@@H](n2ccc(=O)c3c(N)ncnc32)[C@H](O)[C@@H]1O.C#C[C@H](O)[C@H]1O[C@@H](n2ccc(=O)c3c(N)ncnc32)[C@H](O)[C@@H]1O` (mixture of isomers), in that order: 6.1 µM, 15.3 µM and 17.2 µM.
On the same counts, the results for `C#C[C@]1(O)C(n2ccc(=O)c3c(N)ncnc32)O[C@H](CO)[C@H]1O` (stereo partly specified) are 29.3 µM, 65.1 µM and 81 µM.
As to `N#Cc1cn([C@@H]2O[C@H](CO)[C@@H](O)[C@H]2O)c2ncnc(N)c12` [TOYOCAMYCIN], the EC50 in experiment [1] (Homo sapiens, HTB-81) came out at 0.012 µM; in experiment [2] (Homo sapiens), 0.004 µM; in the experiment with B16 (Mus musculus, B16), 0.005 µM.
For the molecule `Nc1ncnc2c1c(=O)ccn2[C@@H]1O[C@H](CO)[C@@H](O)[C@H]1O` (stereo in doubt; 1b), the EC50 in experiment [1] (htb-81) stood at 0.06 µM; in experiment [2], 0.08 µM; in the experiment with B16 (b16), 0.06 µM.
As for `C=C1[C@H](n2ccc(=O)c3c(N)ncnc32)O[C@H](CO)[C@H]1O`, the EC50 in experiment [1] (Homo sapiens, HTB-81) was more than 100 µM; in experiment [2] (Homo sapiens) it was more than 100 µM; with B16 (Mus musculus, B16) it was more than 100 µM.
In the case of `Nc1ncnc2c1c(=O)ccn2C1O[C@H](CO)[C@@H](O)[C@@H]1O` (stereo partly specified), the EC50 was determined as 21.9 µM in experiment [1] (Homo sapiens, HTB-81); 23.2 µM in experiment [2] (Homo sapiens); 33.2 µM in the experiment with B16 (Mus musculus, B16).
On the same counts, the results for `CC[C@@H](O)[C@H]1O[C@@H](n2ccc(=O)c3c(N)ncnc32)[C@H](O)[C@@H]1O.CC[C@H](O)[C@H]1O[C@@H](n2ccc(=O)c3c(N)ncnc32)[C@H](O)[C@@H]1O` (mixture of isomers) are 17.3 µM, 18.9 µM and 16.3 µM.
As for `C#C[C@]1(O)[C@@H](CO)OC(n2ccc(=O)c3c(N)ncnc32)[C@@H]1O` (stereo partly specified), the EC50 in experiment [1] (Homo sapiens, HTB-81) was more than 100 µM; in experiment [2] (Homo sapiens) it was more than 100 µM; in the experiment on B16 (Mus musculus, B16) it was more than 100 µM.
As to `C[C@]1(CO)OC(n2ccc(=O)c3c(N)ncnc32)[C@H](O)[C@@H]1O` (stereo partly specified), the EC50 in experiment [1] (Homo sapiens, HTB-81) came out at 19.7 µM; in experiment [2] (Homo sapiens), 29.9 µM; with B16 (Mus musculus, B16), 55.5 µM.
As to `C[C@]1(O)C(n2ccc(=O)c3c(N)ncnc32)O[C@H](CO)[C@H]1O` (stereo partly specified), the EC50 in experiment [1] (Homo sapiens, HTB-81) was 46.7 µM; in experiment [2] (Homo sapiens), more than 100 µM; with B16 (Mus musculus, B16) it was 85.5 µM.
Consider `Nc1ncnc2c1c(=O)ccn2[C@@H]1OC(CO)(CO)[C@@H](O)[C@H]1O`, for which the EC50 is more than 100 µM in experiment [1] (Homo sapiens, HTB-81); more than 100 µM in experiment [2] (Homo sapiens); more than 100 µM in the experiment on B16 (Mus musculus, B16).
`N=c1ncn(C2OC(CO)[C@@H](O)[C@@H]2O)c2nccc(O)c12` (stereo partly specified): the EC50 in experiment [1] (Homo sapiens, HTB-81) is more than 100 µM; in experiment [2] (Homo sapiens), more than 100 µM; in the experiment on B16 (Mus musculus, B16), more than 100 µM.
Regarding `C[C@@]1(O)[C@@H](CO)OC(n2ccc(=O)c3c(N)ncnc32)[C@@H]1O` (stereo partly specified), the EC50 in experiment [1] (Homo sapiens, HTB-81) worked out at 4.44 µM; in experiment [2] (Homo sapiens), 10.4 µM; with B16 (Mus musculus, B16) it was 31.6 µM.
On to `N=c1ncn(C2O[C@H](CO)[C@@H](O)[C@H]2O)c2nccc(O)c12` (stereo partly specified), for which the EC50 in experiment [1] (Homo sapiens, HTB-81) turned out to be 7.3 µM; in experiment [2] (Homo sapiens), 7.3 µM.
